# Measurements published in ChEMBL document CHEMBL2029304, “Synthesis and SAR of tetrahydroisoquinolines as Rev-erbα agonists” (Bioorg Med Chem Lett, 2012).
# Experiments:
# [1] = biological target: T1, Nuclear receptor subfamily 1 group D member 1 (Homo sapiens) (UniProt P20393); test: Agonist activity at Rev-erbalpha assessed as repression of transcription at 10 uM by luciferase-reporter gene assay relative to control; type: functional
# T1 sequence (whole entry): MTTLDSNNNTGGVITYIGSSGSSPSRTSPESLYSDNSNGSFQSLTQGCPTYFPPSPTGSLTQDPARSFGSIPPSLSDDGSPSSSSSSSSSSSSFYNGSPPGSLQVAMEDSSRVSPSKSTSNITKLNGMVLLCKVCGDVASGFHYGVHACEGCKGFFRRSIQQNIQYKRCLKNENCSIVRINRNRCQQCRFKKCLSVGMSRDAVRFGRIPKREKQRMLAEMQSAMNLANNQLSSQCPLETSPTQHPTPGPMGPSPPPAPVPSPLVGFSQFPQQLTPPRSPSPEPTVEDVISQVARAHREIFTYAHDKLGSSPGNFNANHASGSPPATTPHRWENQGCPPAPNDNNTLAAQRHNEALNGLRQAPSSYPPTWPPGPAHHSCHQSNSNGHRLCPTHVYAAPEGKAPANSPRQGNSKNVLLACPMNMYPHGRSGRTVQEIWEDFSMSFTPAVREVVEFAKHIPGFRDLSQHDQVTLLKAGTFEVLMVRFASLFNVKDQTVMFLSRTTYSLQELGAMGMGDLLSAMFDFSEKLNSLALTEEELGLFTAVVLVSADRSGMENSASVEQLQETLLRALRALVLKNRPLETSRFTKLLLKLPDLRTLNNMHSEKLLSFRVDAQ
# Summary of the method: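 Cells co-transfected with a full-length Rev-erbα expression plasmid and a luciferase reporter driven by the Bmal1 promoter. Compounds were screened at 1 μM and 10 μM for repression of Bmal1-driven transcription. The value is the fold change in luciferase signal relative to the DMSO control at 10 μM compound, where 1.0 means no repression.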
# [2] = biological target: T2, Nuclear receptor subfamily 1 group D member 1 (Homo sapiens, UniProt P20393); test: Agonist activity at Rev-erbalpha assessed as repression of transcription by luciferase-reporter gene assay; type: functional
# T2 sequence (P20393 whole entry): T1 sequence (whole entry)
# Summary of the method: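 Cells co-transfected with a full-length Rev-erbα expression plasmid and a luciferase reporter driven by the Bmal1 promoter; repression of Bmal1 transcription read by luciferase. Compounds first tested at 1 μM and 10 μM, value given as fold change versus DMSO control at 10 μM (1.0 = no repression). Active compounds then titrated in an eleven-point dose response to give EC50.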
# Rattus norvegicus [3] = test: Oral bioavailability in Sprague-Dawley rat at 2 mg/kg by LC-MS/MS analysis; type: ADME, organism-based; conditions: in vivo
# Summary of the method: (§1)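 Male/female unspecified Sprague-Dawley rats, n = 3; single 1 mg/kg i.v. dose and 2 mg/kg oral gavage dose. Blood sampled at 5, 15, 30 min, 1, 2, 4, 6, 8 h into EDTA tubes, plasma by centrifugation, proteins precipitated with acetonitrile, drug measured by LC-MS/MS. Noncompartmental analysis gave t1/2, clearance, Vd, AUC, Cmax and oral bioavailability.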
# Rattus norvegicus [4] = test: Volume of distribution in Sprague-Dawley rat at 1 mg/kg, iv and 2 mg/kg, po by LC-MS/MS analysis; type: ADME, organism-based; conditions: in vivo; summary of the method: as §1
# [5] = Half life in Sprague-Dawley rat at 1 mg/kg, iv and 2 mg/kg, po by LC-MS/MS analysis; type: ADME, organism-based; conditions: in vivo; summary of the method: as §1
# Brain = test: Brain penetration in C57Bl6 mouse at 10 mg/kg, ip after 2 hrs by LC-MS/MS analysis; type: ADME, organism-based; parameters: dose 10 mg/kg, route intraperitoneal; conditions: in vivo
# Summary of the method: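 C57Bl6 mice (n = 3), single 10 mg/kg intraperitoneal dose; blood and brain collected at 2 h, plasma frozen at −80°C. Plasma and brain mixed with acetonitrile (1:5 v:v or w:v), brain probe-sonicated, drug measured by LC-MS/MS against plasma or blank-brain-matrix standards; brain penetration as brain/plasma level percentage.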
# [6] = biological target: T2, Nuclear receptor subfamily 1 group D member 1; test: Agonist activity at Rev-erbalpha assessed as NCoR recruitment by FRET assay; type: functional
Structure (SMILES),fold change (FC) [1],EC50 [2] [nM],further results
O=C(c1cccc2ccccc12)N1Cc2ccccc2CC1CO (stereo unspecified),0.71,–,–
CCOc1ccc(OCC2Cc3ccccc3CN2C(=O)c2cccc3ccccc23)cc1 (stereo unspecified),0.35,97,–
COc1ccc(OCC2Cc3ccccc3CN2C(=O)c2cccc3ccccc23)cc1 (stereo unspecified),0.38,120,–
CC(=O)OCC1Cc2ccccc2CN1C(=O)c1cccc2ccccc12 (stereo unspecified),0.65,–,–
CCCOc1ccc(OCC2Cc3ccccc3CN2C(=O)c2cccc3ccccc23)cc1 (stereo unspecified),0.45,77,–
O=C(c1cccc2ccccc12)N1Cc2ccccc2CC1CNS(=O)(=O)c1ccccc1 (stereo unspecified),0.4,–,–
CCOC(=O)C1Cc2ccccc2CN1C(=O)c1cccc2oc(C)cc12 (stereo unspecified),0.51,> 3000,–
CCOC(=O)C1Cc2ccccc2CN1S(=O)(=O)c1ccc(C)cc1 (stereo unspecified),0.51,1100,–
CCOC(=O)C1Cc2ccccc2CN1C(=O)C1CCCc2ccccc21 (stereo unspecified),0.73,–,–
O=C(c1cccc2ccccc12)N1Cc2ccccc2CC1COc1cccc2ccccc12 (stereo unspecified),0.41,1200,–
CCOC(=O)C1Cc2ccccc2CN1C(=O)c1cccc2ccccc12 (stereo unspecified),0.41,2500,–
CCOC(=O)C1Cc2ccccc2CN1Cc1ccc(C(=O)O)s1 (stereo unspecified),1,–,–
CCOC(=O)C1Cc2ccccc2CN1C(=O)C1COc2ccccc2O1 (stereo unspecified),0.81,–,–
COc1cccc(OCC2Cc3ccccc3CN2C(=O)c2cccc3ccccc23)c1 (stereo unspecified),0.45,620,–
CCOC(=O)C1Cc2ccccc2CN1C(=O)c1ccno1 (stereo unspecified),1,–,–
CCOC(=O)C1Cc2ccccc2CN1C(=O)Nc1cccc2ccccc12 (stereo unspecified),1,–,–
CCOC(=O)C1Cc2ccccc2CN1S(=O)(=O)c1cccc(Br)c1 (stereo unspecified),0.75,–,–
NC(=O)C1Cc2ccccc2CN1C(=O)c1cccc2ccccc12 (stereo unspecified),0.61,–,–
NCC1Cc2ccccc2CN1C(=O)c1cccc2ccccc12 (stereo unspecified),0.74,–,–
O=C(c1cccc2ccccc12)N1Cc2ccccc2CC1COc1ccc(F)cc1F (stereo unspecified),0.45,710,–
CCOC(=O)C1Cc2ccccc2CN1C(=O)c1cccc2c1CCCC2 (stereo unspecified),0.53,2100,–
O=C(c1cccc2ccccc12)N1Cc2ccccc2CC1COc1ccc(F)cc1 (stereo unspecified),0.43,800,–
O=C(NCC1Cc2ccccc2CN1C(=O)c1cccc2ccccc12)OCc1ccccc1 (stereo unspecified),0.53,–,–
CCOC(=O)C1Cc2ccccc2CN1C(=O)Oc1cccc(C(F)(F)F)c1 (stereo unspecified),1,–,–
O=C(c1cccc2ccccc12)N1Cc2ccccc2CC1CNCc1ccccc1 (stereo unspecified),0.43,> 3000,F (Rattus norvegicus [3]): 0%; Vd (Rattus norvegicus [4]): 3.8 L/kg; half-life [5]: 1.7 h
COc1ccccc1OCC1Cc2ccccc2CN1C(=O)c1cccc2ccccc12 (stereo unspecified),0.4,2000,–

Structure (SMILES),fold change (FC) [1],EC50 [2] [nM],further results
CCOC(=O)C1Cc2ccccc2CN1Cc1nc2ccccc2s1 (stereo unspecified),0.95,–,–
CCOC(=O)C1Cc2ccccc2CN1Cc1ccc(C(F)(F)F)nc1 (stereo unspecified),1,–,–
O=C(Nc1ccccc1)C1Cc2ccccc2CN1C(=O)c1cccc2ccccc12 (stereo unspecified),0.59,–,–
CCOC(=O)C1Cc2ccccc2CN1C(=O)c1ccccc1Cl (stereo unspecified),0.78,–,–
CCOC(=O)C1Cc2ccccc2CN1Cc1cccc2ccccc12 (stereo unspecified),1,–,–
O=C(c1cccc2ccccc12)N1Cc2ccccc2CC1COc1ccc(OC(F)(F)F)cc1 (stereo unspecified),0.4,600,–
O=C(c1cccc2ccccc12)N1Cc2ccccc2CC1COc1ccc(-c2ccccc2)cc1 (stereo unspecified),0.4,650,–
O=C(c1cccc2ccccc12)N1Cc2ccccc2CC1COCc1ccccc1 (stereo unspecified),0.41,650,F (Rattus norvegicus [3]): 0%; Vd (Rattus norvegicus [4]): 3.8 L/kg; half-life [5]: 1.9 h
COc1ccc(OCC2Cc3ccccc3CN2C(=O)c2cccc3ccccc23)cc1OC (stereo unspecified),0.55,330,–
CCOC(=O)C1Cc2ccccc2CN1C(=O)Nc1ccccc1 (stereo unspecified),1.5,–,–
CCOC(=O)C1Cc2ccccc2CN1Cc1ccc([N+](=O)[O-])s1 (stereo unspecified),0.78,–,–
CN(C)c1cccc(OCC2Cc3ccccc3CN2C(=O)c2cccc3ccccc23)c1 (stereo unspecified),0.3,780,–
CCOC(=O)C1Cc2ccccc2CN1C(=O)Oc1ccccc1 (stereo unspecified),1,–,–
O=C(c1cccc2ccccc12)N1Cc2ccccc2CC1COc1ccccc1 (stereo unspecified),0.37,840,–
O=C(O)C1Cc2ccccc2CN1C(=O)c1cccc2ccccc12 (stereo unspecified),0.67,–,–
CCOC(=O)C1Cc2ccccc2CN1C(=O)c1cccc2cccnc12 (stereo unspecified),0.64,–,–
CCOC(=O)C1Cc2ccccc2CN1C(=O)c1cccc(Br)c1 (stereo unspecified),0.97,–,–
CCOC(=O)C1Cc2ccccc2CN1Cc1ccc([N+](=O)[O-])o1 (stereo unspecified),0.9,–,–
CCOC(=O)C1Cc2ccccc2CN1C(=O)c1ccccc1 (stereo unspecified),0.97,–,–
CCOC(=O)C1Cc2ccccc2CN1S(=O)(=O)c1cccc2ccccc12 (stereo unspecified),0.5,1700,–
O=C(c1cccc2ccccc12)N1Cc2ccccc2CC1COc1ccc(-n2cncn2)cc1 (stereo unspecified),0.35,120,–
CC(C)(C)OC(=O)CN(Cc1ccc(Cl)cc1)Cc1ccc([N+](=O)[O-])s1 [GSK-4112],0.82,2300,F (Rattus norvegicus [3]): 0%; Vd (Rattus norvegicus [4]): 9.9 L/kg; Drug uptake (Brain): 140%; EC50 [6]: 400 nM; half-life [5]: 0.4 h
CC(C)(C)Oc1ccc(OCC2Cc3ccccc3CN2C(=O)c2cccc3ccccc23)cc1 (stereo unspecified),0.5,140,–
CCOC(=O)C1Cc2ccccc2CN1C(=O)Oc1ccc(Cl)cc1 (stereo unspecified),1.3,–,–
O=C(NCc1ccccc1)C1Cc2ccccc2CN1C(=O)c1cccc2ccccc12 (stereo unspecified),0.55,> 3000,–
